HSP90 refold inh: inhibitors of HSP90 luciferase refolding in rabbit reticulocyte lysate | 0.91% of 290,000 active | luciferase refolding luminescence, 3 h | inhibition, % at 5.6 µM;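 active = inhibition above the screen-wide mean plus 3 SD, computed separately per campaign, cut at about 16% in these data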;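 note: inhibitors lower the luminescence because luciferase stays unfolded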
FLuc inh counter: inhibits firefly luciferase, flagging false hits in luciferase inhibition screens; P08659; ATPLite firefly luciferase biochemical luminescence, 10 min; inhibition, % at 10 µM; 1.5% of 200,000 active;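 active = inhibition above about 50% when tested at 10 µM, limit read from the data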
Target sequence (P08659 whole entry, looked up): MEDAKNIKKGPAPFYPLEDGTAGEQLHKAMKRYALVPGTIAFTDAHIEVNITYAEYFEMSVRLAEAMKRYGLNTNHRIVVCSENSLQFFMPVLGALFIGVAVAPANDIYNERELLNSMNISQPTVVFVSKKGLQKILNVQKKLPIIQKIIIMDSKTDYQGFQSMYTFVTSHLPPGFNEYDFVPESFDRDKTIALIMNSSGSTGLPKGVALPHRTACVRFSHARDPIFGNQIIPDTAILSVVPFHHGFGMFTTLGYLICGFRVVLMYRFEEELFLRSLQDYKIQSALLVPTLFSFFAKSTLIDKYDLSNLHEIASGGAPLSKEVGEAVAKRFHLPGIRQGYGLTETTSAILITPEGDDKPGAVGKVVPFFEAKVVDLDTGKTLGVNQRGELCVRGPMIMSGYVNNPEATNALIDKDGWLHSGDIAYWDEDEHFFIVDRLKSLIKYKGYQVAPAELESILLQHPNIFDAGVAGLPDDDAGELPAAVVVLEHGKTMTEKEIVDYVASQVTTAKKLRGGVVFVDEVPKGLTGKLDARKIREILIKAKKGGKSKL
PPC-1+TRAIL kill: PPC-1 cancer cell killing with TRAIL present. 0.41% of 220,000 active. AID 1443. PPC-1 cells + TRAIL, ATPLite viability luminescence. cell killing (% activity), % at 4 µM or 5 µM;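 active = cell killing above 50% in the first pass at 4 µM, then a duplicate retest at 5 µM averaging 50% or more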
FLuc act counter: affects firefly luciferase, flagging false hits in luciferase stimulation screens; P08659; ATPlite luciferase biochemical, luminescence, 10 min; 0 = ATP-free wells, 1 = DMSO control; activation factor at 10 µM; 200,000 tested, under 10 active; AID 1027;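 active = luciferase activation factor, scaled between plate controls, of at least 2 with compound at 10 µM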
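Material: Luciferase/luciferin reagent mix; Doses: test compounds dosed from 2 mM stocks in 100% DMSO; Schedule: 10 min incubation after luciferase reagent addition, room temperature; Measured by: luminescence from luciferase reaction; Read-out: luminescence gain marking luciferase activators.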
TRAIL sens C8: sensitizes caspase-8 expressing cells to TRAIL. inhibition (viability loss, TRAIL sensitization), % at 10 µM. 1% of 360,000 active. NB7+C8 cells + TRAIL, ATPlite viability luminescence. AID 624354;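 active = compounds causing at least 50% loss of cell viability in the single-dose screen, relative to plate controls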
Hits are given with their value. Sampled rows, rich in hits. Any-hit rate of the full collection: about 2%.

O=C(Nc1ccon1)c1cc2c(s1)CCCC2 was read as HSP90 refold inh inactive, FLuc inh counter 69.7, PPC-1+TRAIL kill inactive, FLuc act counter inactive and TRAIL sens C8 inactive.
For Cc1ccc(C(=O)NCC(=O)OCc2nc3ccsc3c(=O)[nH]2)cc1C the results were TRAIL sens C8 inactive.
For Cc1ccc(/C=N\NC(=O)CCc2n[nH]c(=O)[nH]c2=O)o1 the results were HSP90 refold inh inactive, FLuc inh counter inactive, PPC-1+TRAIL kill inactive, FLuc act counter inactive and TRAIL sens C8 inactive.
For CN(C)c1ccc(N=Cc2nc(-c3ccccc3)oc2OC(=O)c2cccc(Cl)c2)cc1 the results were HSP90 refold inh inactive, FLuc inh counter inactive, PPC-1+TRAIL kill inactive, FLuc act counter inactive and TRAIL sens C8 inactive.
Screening CN(C(=O)OC(C)(C)C)c1ccc(-c2nc3ccccc3s2)cc1 returned TRAIL sens C8 89.2.
Screening O=C(COc1ccc(CO)cc1)Nc1ccc(F)cc1 returned HSP90 refold inh inactive, FLuc inh counter inactive, PPC-1+TRAIL kill inactive, FLuc act counter inactive and TRAIL sens C8 inactive.
For O=C(Nc1ncc(Cc2ccccc2)s1)c1cccs1 the results were HSP90 refold inh inactive, FLuc inh counter inactive, PPC-1+TRAIL kill inactive, FLuc act counter inactive and TRAIL sens C8 51.
`COc1ccc(-c2csc(NC(C)=O)n2)cc1OC` gave HSP90 refold inh inactive, FLuc inh counter inactive, PPC-1+TRAIL kill inactive, FLuc act counter inactive and TRAIL sens C8 inactive.
CCn1c(NCc2ccc(N(C)C)cc2)nc2ccccc21 was read as HSP90 refold inh inactive, FLuc inh counter inactive, PPC-1+TRAIL kill inactive, FLuc act counter inactive and TRAIL sens C8 inactive.
`C#CCOCCOCCOCCNc1nc(N2CCN(C(=O)CCCCCCCCCCNC(=O)[C@H](CCCCN)n3cc(C)nn3)CC2)nc(N2CCN(C(=O)CCCCCCCCCCNC(=O)[C@@H]([C@H](C)CC)n3cc(CCCCCN)nn3)CC2)n1` gave TRAIL sens C8 97.
For O=C(O)CCCC(=O)Nc1ccccc1C(=O)N1CCOCC1 the results were HSP90 refold inh inactive, FLuc inh counter inactive, PPC-1+TRAIL kill inactive, FLuc act counter inactive and TRAIL sens C8 inactive.
O=C(NNC(=S)NC(=O)c1ccc(F)cc1)c1cccnc1 was read as HSP90 refold inh inactive and TRAIL sens C8 inactive.
For COCCNC(=O)c1cc(-c2ccc(-c3ccccc3)cc2)nc2ccccc12 the results were HSP90 refold inh inactive and TRAIL sens C8 56.
Screening C(=N\Nc1nncc2ccccc12)/c1ccccc1 returned HSP90 refold inh inactive, PPC-1+TRAIL kill inactive and TRAIL sens C8 49.7.
`Cc1cccc(Sc2nc(-c3ccccc3)ncc2C(=O)O)c1` gave HSP90 refold inh inactive, FLuc inh counter inactive, PPC-1+TRAIL kill inactive, FLuc act counter inactive and TRAIL sens C8 inactive.
Screening CC(=O)Nc1cc(-c2cccc(C(=O)NCCN(C)C)c2)cn2c(-c3cccc(C(F)(F)F)c3)cnc12 returned TRAIL sens C8 65.
CC1(Cc2cc(Cl)ccc2C(F)(F)F)C(=O)Nc2ccc(OC(F)(F)F)cc21 (stereo not drawn) was read as TRAIL sens C8 inactive.
Screening O=C(N/N=C/c1cccc(OC(=O)c2ccco2)c1)c1ccc(F)cc1 returned HSP90 refold inh inactive, FLuc inh counter 63, PPC-1+TRAIL kill inactive, FLuc act counter inactive and TRAIL sens C8 71.
`CCOC(=O)/C(=C\c1ccc(OC(F)F)cc1)C1=Nn2c(nnc2-c2ccc(Cl)cc2)SC1` gave HSP90 refold inh inactive, FLuc inh counter inactive, PPC-1+TRAIL kill inactive, FLuc act counter inactive and TRAIL sens C8 93.7.
`O=C(O/N=C1/CCCc2occc21)c1ccc(F)cc1` gave HSP90 refold inh inactive, FLuc inh counter 80, PPC-1+TRAIL kill inactive, FLuc act counter inactive and TRAIL sens C8 inactive.
For O=C(CSc1nnc(NC(=O)c2ccccc2)s1)NCC1CCCO1 (stereo not drawn) the results were HSP90 refold inh inactive and TRAIL sens C8 56.1.
`Cc1ccc(/C=N/Nc2cccc3cccnc23)c(O)c1` gave HSP90 refold inh inactive, FLuc inh counter 60, PPC-1+TRAIL kill inactive, FLuc act counter inactive and TRAIL sens C8 inactive.
Screening CN(C)c1ccc(NC(=O)Oc2ccccc2)cc1 returned HSP90 refold inh inactive, FLuc inh counter 74, PPC-1+TRAIL kill inactive, FLuc act counter inactive and TRAIL sens C8 inactive.
`Cc1cc2nc(-c3ccc(SCC(=O)Nc4ccc5c(c4)OCCO5)nc3)[nH]c2cc1C` gave HSP90 refold inh inactive, FLuc inh counter 81, PPC-1+TRAIL kill inactive, FLuc act counter inactive and TRAIL sens C8 67.
`COC(=O)c1cn[nH]c1NC(=S)Nc1ccccc1C` gave HSP90 refold inh inactive, FLuc inh counter inactive, PPC-1+TRAIL kill inactive, FLuc act counter inactive and TRAIL sens C8 inactive.
For O=C1C(=O)c2ccccc2C(O)=C1CCCCl the results were HSP90 refold inh inactive, PPC-1+TRAIL kill inactive and TRAIL sens C8 68.
Screening CN(C)c1ccc(C(=O)/C=C/c2ccccc2)cc1 returned HSP90 refold inh inactive, FLuc inh counter 78, PPC-1+TRAIL kill inactive, FLuc act counter inactive and TRAIL sens C8 inactive.
O=C(/C=C/Sc1ccccc1)c1ccccc1 was read as HSP90 refold inh inactive, FLuc inh counter 87.5, PPC-1+TRAIL kill inactive, FLuc act counter inactive and TRAIL sens C8 inactive.
`C[C@@H](NC(=O)[C@@H]1Cc2ccccc2CN1C(=O)OC(C)(C)C)C(=O)NC1CCCC1` gave HSP90 refold inh inactive and TRAIL sens C8 inactive.
Screening COc1ccc(OCCN2CCN(S(=O)(=O)c3ccccc3C(F)(F)F)CC2)cc1 returned TRAIL sens C8 inactive.
`COc1ccc(/C=N/Nc2nc(-c3cccnc3)nc3ccccc23)cc1OC` gave HSP90 refold inh inactive, PPC-1+TRAIL kill inactive and TRAIL sens C8 inactive.
`COC(=O)c1ccc(-c2ccc(Cl)cc2)nc1C` gave HSP90 refold inh inactive, FLuc inh counter 50, PPC-1+TRAIL kill inactive, FLuc act counter inactive and TRAIL sens C8 inactive.
`CN(C)c1ccc(N=Nc2ccc3ncccc3c2)cc1` gave TRAIL sens C8 71.
`Cc1ccc(S(=O)(=O)N2[C@H](CC(=O)c3cccs3)OC[C@@H]2C)cc1` gave TRAIL sens C8 inactive.
Nc1ncnc2c(C3OC(CO)C(O)C3O)c[nH]c12 (stereo not drawn) was read as TRAIL sens C8 87.7.
Screening O=[N+]([O-])c1ccc(N/N=C/c2cn(-c3ccccc3)nc2-c2ccccc2)cc1 returned HSP90 refold inh inactive, FLuc inh counter inactive, PPC-1+TRAIL kill inactive, FLuc act counter inactive and TRAIL sens C8 inactive.
`CCc1nc(N)nc(N)c1-c1ccc(Cl)cc1` gave HSP90 refold inh inactive, FLuc inh counter inactive, PPC-1+TRAIL kill inactive, FLuc act counter inactive and TRAIL sens C8 81.
Screening O=C(Cc1ccccc1)Nc1nc(=O)c2ccccc2s1 returned HSP90 refold inh inactive, FLuc inh counter inactive, PPC-1+TRAIL kill inactive, FLuc act counter inactive and TRAIL sens C8 inactive.
`O=C(NCc1ccc(Cl)cc1)N1CCc2ccccc2C1` gave HSP90 refold inh inactive and TRAIL sens C8 inactive.
